Measurements from ChEMBL document CHEMBL3804796, “Discovery of Novel 3,3-Disubstituted Piperidines as Orally Bioavailable, Potent, and Efficacious HDM2-p53 Inhibitors” (ACS Med Chem Lett, 2016).
In brackets after ≈: the same amount, converted by molar mass. Activity calls are given as the source filed them. No cut-off for these calls is given here.

Legend:
Mus musculus = assay: Dose normalized AUC (0 to 24 hrs) in mouse at 1 mg/kg, po administered as single dose; type: ADME, organism-based; settings: in vivo
Outline: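 Single oral dose of 1 mg/kg. Vehicle was 20% HPBCD for mouse and 0.4% HPMC for dog and monkey. Plasma AUC over 0–24 h, dose-normalized, reported in μM·h.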

[1] = Antitumor activity against human SJSA1 cells xenografted in nude mouse assessed as tumor growth inhibition at 100 mg/kg, po qd administered with cycle of 3 days on, 4 days off for 30 days relative to control; type: functional; settings: SJSA-1, po, read-out: TGI
Outline: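 Nude mice bearing SJSA-1 osteosarcoma xenografts, n = 5 per group. Oral dosing in 20% HPBCD, given either intermittently (daily, 3 days on/4 days off) or continuously daily. Body weight was monitored against a vehicle control group.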

A549 [2] = assay: Antitumor activity against human A549 cells xenografted in nude mouse assessed as tumor growth inhibition at 200 mg/kg, po qd continuously for 30 days relative to control; type: functional; settings: 720 h, read-out: TGI
Outline: (§1)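 Mice bearing A549 NSCLC xenografts. The test agent was given orally, either daily or intermittently (daily for 3 days, then 4 days off). Paclitaxel was given at 20 mg/kg ip weekly, alone or in combination. Read-out was tumor growth inhibition.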

WM-115 = assay: Antiproliferative activity against human WM115 cells expressing wild type p53 after 72 hrs by CellTitre-Glo assay; type: functional, cell-based
Outline: (§2)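 Cell lines exposed to compound for 72 h; viability read by CellTiter-Glo and IC50 derived. p53 coding-region mutation status of each line established by direct sequencing.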

A2780 [3] = assay: Antiproliferative activity against human A2780 cells expressing wild type p53 after 72 hrs by CellTitre-Glo assay; type: functional, cell-based; outline: as §2
BC1 = assay: Antiproliferative activity against human BC1 cells expressing wild type p53 after 72 hrs by CellTitre-Glo assay; type: functional, cell-based; outline: as §2
[4] = Fraction unbound in human plasma; type: ADME, cell-free
SR = assay: Antiproliferative activity against human SR cells expressing wild type p53 after 72 hrs by CellTitre-Glo assay; type: functional, cell-based; outline: as §2
NCI-H292 = assay: Antiproliferative activity against human NCI-H292 cells expressing wild type p53 after 72 hrs by CellTitre-Glo assay; type: functional, cell-based; outline: as §2
A549 [5] = assay: Antitumor activity against human A549 cells xenografted in nude mouse assessed as tumor growth inhibition at 100 mg/kg, po qd administered with cycle of 3 days on, 4 days off for 30 days coadministered with 20 mg/kg, ip once weekly paclitaxel relative to control; type: functional; outline: as §1
SJSA-1 [6] = assay: Antitumor activity against human SJSA1 cells xenografted in nude mouse assessed as tumor growth inhibition at 100 mg/kg, po qd continuously for 30 days; type: functional, organism-based
Outline: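 Nude mice bearing SJSA-1 osteosarcoma xenografts, 5 per group, dosed orally in 20% HPBCD. Schedules were either continuous daily or intermittent (3 days on, 4 days off), at 100 and 200 mpk. Tumor volume and body weight followed against a vehicle control group.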

HCT-116 [7] = assay: Selectivity ratio of IC50 for p53 null human H1299 cells to IC50 for human HCT116 cells expressing wild type p53; type: functional
Outline: (§3)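 Ratio of two IC50s, each from a 72 h CellTiter-Glo viability assay. p53 coding-region status was confirmed by direct sequencing. The ratio is p53-mutant (SK-UT-1) or p53-null (H1299) IC50 divided by wild-type p53 (SJSA-1 or HCT116) IC50.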

[8] = Antiproliferative activity against human SJSA1 cells expressing wild type p53 after 72 hrs by CellTitre-Glo assay; settings: SJSA-1, 72 h
[9] = Solubility of compound in pH 7.4 phosphate buffer; type: physicochemical
HCT-116 [10] = assay: Selectivity ratio of IC50 for human SK-UT-1 cells harboring mutant p53 to IC50 for human HCT116 cells expressing wild type p53; type: functional; outline: as §3
DOHH-2 = assay: Antiproliferative activity against human DOHH2 cells expressing wild type p53 after 72 hrs by CellTitre-Glo assay; type: functional, cell-based; outline: as §2
MCF7 = assay: Antiproliferative activity against human MCF7 cells expressing wild type p53 after 72 hrs by CellTitre-Glo assay; type: functional, cell-based; outline: as §2
A2780 [11] = assay: Antitumor activity against human A2780 cells xenografted in nude mouse harboring wild type p53 assessed as tumor growth inhibition at 50 mg/kg, po bid continuously for 15 days coadministered with 40 mg/kg, ip, once weekly docetaxel relative to control; type: functional
Outline: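 Wild-type p53 mice bearing A2780 ovarian xenografts. The test agent was given at 50 mg/kg orally twice daily, continuously. Docetaxel was given at 40 mg/kg ip weekly, twice in total. Each was given alone and in combination. Read-out was tumor growth inhibition.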

[12] = Clearance in monkey at 1 mg/kg, iv; type: ADME, organism-based, Macaca mulatta; settings: rhesus monkey, in vivo
[13] = Clearance in mouse at 2 mg/kg, iv; type: ADME, organism-based; settings: in vivo
MOLT-4 = assay: Antiproliferative activity against human MOLT4 cells expressing wild type p53 after 72 hrs by CellTitre-Glo assay; type: functional, cell-based; outline: as §2
MES-SA = assay: Antiproliferative activity against human MES-SA cells expressing wild type p53 after 72 hrs by CellTitre-Glo assay; type: functional, cell-based; outline: as §2
Cytochrome P450 1A2 = Cytochrome P450 1A2 (Homo sapiens, UniProt P05177); assay: Inhibition of CYP1A2 (unknown origin); type: ADME
Cytochrome P450 2C8 = Cytochrome P450 2C8 (Homo sapiens, UniProt P10632); assay: Inhibition of CYP2C8 (unknown origin); type: ADME
LOX IMVI = assay: Antiproliferative activity against human LOXIMVI cells expressing wild type p53 after 72 hrs by CellTitre-Glo assay; type: functional, cell-based; outline: as §2
SJSA-1 [14] = assay: Induction of apoptosis in human SJSA1 cells assessed as caspase 3/7 activation; type: functional, cell-based
Cytochrome P450 3A4 = Cytochrome P450 3A4 (Homo sapiens, UniProt P08684); assay: Time dependent inhibition of CYP3A4 (unknown origin); type: ADME
SJSA-1 [15] = assay: Selectivity ratio of IC50 for p53 null human H1299 cells to IC50 for human SJSA1 cells expressing wild type p53; type: functional; outline: as §3
Cytochrome P450 2C9 = Cytochrome P450 2C9 (Homo sapiens, UniProt P11712); assay: Inhibition of CYP2C9 (unknown origin); type: ADME
CMLT1 = assay: Antiproliferative activity against human CMLT1 cells expressing wild type p53 after 72 hrs by CellTitre-Glo assay; type: functional, cell-based; outline: as §2
NCI-H460 = assay: Antiproliferative activity against human NCI-H460 cells expressing wild type p53 after 72 hrs by CellTitre-Glo assay; type: functional, cell-based; outline: as §2
EOL1 = assay: Antiproliferative activity against human EOL-1 cells expressing wild type p53 after 72 hrs by CellTitre-Glo assay; type: functional, cell-based; outline: as §2
Daudi = assay: Antiproliferative activity against human Daudi cells expressing wild type p53 after 72 hrs by CellTitre-Glo assay; type: functional, cell-based; outline: as §2
CWR22R = assay: Antiproliferative activity against human 22Rv1 cells expressing wild type p53 after 72 hrs by CellTitre-Glo assay; type: functional, cell-based; outline: as §2
[16] = Fraction unbound in dog plasma; type: ADME, cell-free, Canis lupus familiaris
CAKI-1 = assay: Antiproliferative activity against human Caki1 cells expressing wild type p53 after 72 hrs by CellTitre-Glo assay; type: functional, cell-based; outline: as §2
A-375 = assay: Antiproliferative activity against human A375 cells expressing wild type p53 after 72 hrs by CellTitre-Glo assay; type: functional, cell-based; outline: as §2

Chain of Cytochrome P450 2C8 (P10632 whole entry): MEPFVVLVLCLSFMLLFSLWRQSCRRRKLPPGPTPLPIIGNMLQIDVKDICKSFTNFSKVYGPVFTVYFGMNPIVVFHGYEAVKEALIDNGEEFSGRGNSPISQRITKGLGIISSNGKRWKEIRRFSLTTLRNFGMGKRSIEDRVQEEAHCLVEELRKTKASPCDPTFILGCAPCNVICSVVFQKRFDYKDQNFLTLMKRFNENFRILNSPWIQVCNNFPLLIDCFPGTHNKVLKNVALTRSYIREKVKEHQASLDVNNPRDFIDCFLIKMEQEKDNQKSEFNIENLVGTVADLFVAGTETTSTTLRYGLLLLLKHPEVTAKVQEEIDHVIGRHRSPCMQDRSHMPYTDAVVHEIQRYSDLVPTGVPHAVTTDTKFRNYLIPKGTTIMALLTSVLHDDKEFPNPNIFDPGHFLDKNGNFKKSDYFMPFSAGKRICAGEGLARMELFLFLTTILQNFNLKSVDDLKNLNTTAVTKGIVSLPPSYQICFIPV
Chain of Cytochrome P450 3A4 (P08684 whole entry): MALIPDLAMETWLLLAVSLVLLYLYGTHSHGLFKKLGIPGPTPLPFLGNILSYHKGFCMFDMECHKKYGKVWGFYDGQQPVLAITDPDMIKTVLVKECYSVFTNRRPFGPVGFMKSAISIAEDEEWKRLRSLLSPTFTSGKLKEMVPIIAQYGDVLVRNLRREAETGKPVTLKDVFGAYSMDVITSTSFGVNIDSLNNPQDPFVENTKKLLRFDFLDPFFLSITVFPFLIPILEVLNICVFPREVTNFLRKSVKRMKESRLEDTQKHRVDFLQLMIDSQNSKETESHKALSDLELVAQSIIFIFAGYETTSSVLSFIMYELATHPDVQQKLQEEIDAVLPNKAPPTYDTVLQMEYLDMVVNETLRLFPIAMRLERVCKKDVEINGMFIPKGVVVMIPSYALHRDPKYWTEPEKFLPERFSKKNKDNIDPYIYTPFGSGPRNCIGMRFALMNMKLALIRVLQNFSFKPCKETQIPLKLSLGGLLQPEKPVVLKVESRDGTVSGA
Chain of Cytochrome P450 1A2 (P05177 whole entry): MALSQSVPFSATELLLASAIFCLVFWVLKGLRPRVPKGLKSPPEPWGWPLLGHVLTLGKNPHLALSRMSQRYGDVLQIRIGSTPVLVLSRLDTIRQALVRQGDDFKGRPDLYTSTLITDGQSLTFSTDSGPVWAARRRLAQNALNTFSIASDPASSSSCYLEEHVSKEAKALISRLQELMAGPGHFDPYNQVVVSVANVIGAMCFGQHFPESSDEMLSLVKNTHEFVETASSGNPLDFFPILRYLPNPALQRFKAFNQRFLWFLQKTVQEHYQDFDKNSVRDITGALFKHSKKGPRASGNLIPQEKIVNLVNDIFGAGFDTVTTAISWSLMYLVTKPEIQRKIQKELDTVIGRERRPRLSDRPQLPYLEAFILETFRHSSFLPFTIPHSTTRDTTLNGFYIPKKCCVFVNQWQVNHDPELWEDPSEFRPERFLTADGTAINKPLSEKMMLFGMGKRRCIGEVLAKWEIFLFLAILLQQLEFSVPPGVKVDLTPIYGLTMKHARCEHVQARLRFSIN
Chain of Cytochrome P450 2C9 (P11712 whole entry): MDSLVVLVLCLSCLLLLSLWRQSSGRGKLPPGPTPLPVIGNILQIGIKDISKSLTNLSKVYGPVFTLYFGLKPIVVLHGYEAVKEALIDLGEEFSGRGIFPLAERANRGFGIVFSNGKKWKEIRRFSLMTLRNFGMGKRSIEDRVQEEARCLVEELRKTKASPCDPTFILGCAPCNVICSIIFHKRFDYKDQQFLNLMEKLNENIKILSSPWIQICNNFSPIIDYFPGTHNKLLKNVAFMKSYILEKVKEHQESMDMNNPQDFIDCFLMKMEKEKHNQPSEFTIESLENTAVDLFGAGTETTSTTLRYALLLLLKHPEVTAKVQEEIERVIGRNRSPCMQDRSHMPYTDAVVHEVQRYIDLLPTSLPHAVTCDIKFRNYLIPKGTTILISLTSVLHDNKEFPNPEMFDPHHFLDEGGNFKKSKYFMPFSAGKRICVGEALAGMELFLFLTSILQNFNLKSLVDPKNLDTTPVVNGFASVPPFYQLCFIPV

Molecule `CCC[C@H]1N(C(=O)c2cnccc2C(F)(F)F)CCC[C@@]1(Oc1csc(C(F)(F)F)c1)C(=O)N1CCN(c2ccccc2OCCCC(=O)O)CC1` has an AUC/dose (Mus musculus) of 0.1 µM·h, an inhibition in vivo at 100 mg/kg [1] of 31% and an inhibition in vivo at 200 mg/kg (A549 [2]) of 75%. For the same molecule, the Activity (WM-115) was “Active”, the Activity (A2780 [3]) was “Active” and the Activity (BC1) was “Active”. For the same molecule, the fraction unbound [4] was 0.04, the Activity (SR) was “Active” and the Activity (NCI-H292) was “Active”. The TGI (A549 [5]) was 85%, the TGI (SJSA-1 [6]) was “Active” and the “Ratio IC50” value (HCT-116 [7]) was over 500. The IC50 [8] was 80 nM, the solubility [9] was 100 µM (≈ 75.7 µg/mL) and the “Ratio IC50” value (HCT-116 [10]) was over 500. For the same molecule, the Activity (DOHH-2) was “Active”, the Activity (MCF7) was “Active” and the TGI (A2780 [11]) was 81%. For the same molecule, the clearance [12] was 23 mL/min/kg, the clearance [13] was 133 mL/min/kg and the Activity (MOLT-4) was “Active”. The Activity (MES-SA) was “Active”, the IC50 (Cytochrome P450 1A2) was over 50000 nM and the IC50 (Cytochrome P450 2C8) was over 50000 nM. The Activity (LOX IMVI) was “Active”, the IC50 (SJSA-1 [14]) was 90 nM and the TDI (Cytochrome P450 3A4) was “Active”. For the same molecule, the “Ratio IC50” value (SJSA-1 [15]) was over 500, the IC50 (Cytochrome P450 2C9) was over 50000 nM and the Activity (CMLT1) was “Active”. For the same molecule, the Activity (NCI-H460) was “Active”, the Activity (EOL1) was “Active” and the Activity (Daudi) was “Active”. For the same molecule, the Activity (CWR22R) was “Active”, the fraction unbound [16] was 0.02 and the Activity (CAKI-1) was “Active”. The Activity (A-375) was “Active”.
